The subject of experiment [1] is Caudate-putamen. Put plainly: In vivo displacement of [3H]Nemonapride from dopamine D2 receptor in Sprague-Dawley rat lateral of caudate putamen at 13.75 mg/kg, ip qd for 28 days by autoradiography relative to control. The format is functional. The note with it: route intraperitoneal. Summed up: (§1)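 Male Sprague-Dawley rats, N = 8/group, daily ip dosing for 28 days with vehicle controls; cryostat sections (10 μm) preincubated 1 h RT. Incubation 1 h RT in 50 mM Tris-HCl pH 7.4, 120 mM NaCl, 5 mM KCl, 2 mM CaCl2, 1 mM MgCl2 with 1 nM [3H]nemonapride, 0.5 μM DTG, 0.1 μM pindolol. Nonspecific: 10 μM S(−)-sulpiride. Values fmol/mg tissue, % of control.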
Background: Displacement assays read how much labelled ligand stays bound in the presence of the test substance.

The target in experiment [2] is D(2) dopamine receptor (Rattus norvegicus) (UniProt P61169). Put plainly: In vivo displacement of [3H]Nemonapride from dopamine D2 receptor in Sprague-Dawley rat dorsolateral frontal cortex at 13.75 mg/kg, ip qd for 28 days by autoradiography relative to control. Type of experiment: functional, organism-based. Also on record: dose 13.75 mg/kg. The essentials: as §1

For experiment [3], the system named is Hippocampus. Put plainly: In vivo displacement of [3H]Nemonapride from dopamine D2 receptor in Sprague-Dawley rat hippocampus at 13.75 mg/kg, ip qd for 28 days by autoradiography relative to control. Type of experiment: functional. The note with it: route intraperitoneal. Summed up:
as §1

Experiment [4] is described as follows: In vivo displacement of [3H]Ketanserin from 5HT2A receptor in Sprague-Dawley rat dorsolateral frontal cortex at 13.75 mg/kg, ip qd for 28 days by autoradiography relative to control. As to conditions: route intraperitoneal. The format is functional. Summed up:
(§2)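 Rats (male Sprague-Dawley, N = 8/group) given daily ip injections for 28 days versus vehicle. Brain sections preincubated 1 h RT in 50 mM Tris-HCl pH 7.7, then 1 h RT with 3.0 nM [3H]ketanserin plus 1 μM prazosin and 100 nM tetrabenazine. Nonspecific: 1 μM methysergide. Washes 2 × 30 min ice-cold. Readout fmol/mg tissue as % of control, mean ± SEM.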

Experiment [5] relates to Hippocampus. Put plainly: In vivo displacement of [3H]SCH-23390 from dopamine D1 receptor in Sprague-Dawley rat hippocampus at 13.75 mg/kg, ip qd for 28 days by autoradiography relative to control. As to conditions: route intraperitoneal. The format is functional. The essentials:
(§3)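 Forebrain sections from male Sprague-Dawley rats (N = 8/group) after 28 days of daily ip injections versus vehicle. Incubation 1 h RT in 50 mM Tris-HCl pH 7.4, 120 mM NaCl, 5 mM KCl, 2 mM CaCl2, 1 mM MgCl2 with 1 nM [3H]SCH-23390 and 100 nM ketanserin. Nonspecific: 1 μM cis-flupenthixol. Saturating conditions; fmol/mg tissue, % of control.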

Experiment [6] deals with T1, Serotonin 1a (5-HT1a) receptor/Adrenergic receptor alpha-1 (Rattus norvegicus) (UniProt P15823+P23944+P43140+P19327). Put plainly: In vivo displacement of [3H]8-OH-DPAT from 5HT1A receptor in Sprague-Dawley rat medial-prefrontal cortex at 13.75 mg/kg, ip qd for 28 days by autoradiography relative to control. Type of experiment: functional, organism-based. The arrangement: dose 13.75 mg/kg. The essentials:
(§4)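 Male Sprague-Dawley rats (200−225 g, N = 8/group) dosed ip once daily for 28 days, vehicle controls, decapitated; 10 μm frozen coronal sections. Preincubation 1 h RT in 50 mM Tris-HCl pH 7.6, 0.1% ascorbic acid, 4 mM CaCl2, 10 μM pargyline; then 1 h RT with 2.0 nM [3H]8-OH-DPAT. Nonspecific: 1 μM 5-HT. Saturating conditions; binding in fmol/mg tissue, % of control, mean ± SEM.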

The test system of experiment [7] is Hippocampus. Put plainly: In vivo displacement of [3H]Ketanserin from 5HT2A receptor in Sprague-Dawley rat hippocampus CA1 region at 13.75 mg/kg, ip qd for 28 days by autoradiography relative to control. As to conditions: route intraperitoneal. Type of experiment: functional. The essentials:
as §2

Experiment [8] in a line: In vivo displacement of [3H]SCH-23390 from dopamine D1 receptor in Sprague-Dawley rat nucleus accumbens at 13.75 mg/kg, ip qd for 28 days by autoradiography relative to control. The format is functional. The note with it: route intraperitoneal. Summed up:
as §3

A short description of experiment [9]: In vivo displacement of [3H]Nemonapride from dopamine D4 receptor in Sprague-Dawley rat dorsolateral frontal cortex at 13.75 mg/kg, ip qd for 28 days by autoradiography relative to control. The format is functional. As to conditions: route intraperitoneal.
Experiment [10] has as its target T1, Serotonin 1a (5-HT1a) receptor/Adrenergic receptor alpha-1 (Rattus norvegicus). Put plainly: In vivo displacement of [3H]8-OH-DPAT from 5HT1A receptor in Sprague-Dawley rat nucleus accumbens at 13.75 mg/kg, ip qd for 28 days by autoradiography relative to control. Type of experiment: functional, organism-based. The arrangement: dose 13.75 mg/kg. Summed up:
as §4

In experiment [11] the test system is Caudate-putamen. Put plainly: In vivo displacement of [3H]SCH-23390 from dopamine D1 receptor in Sprague-Dawley rat medial part of caudate putamen at 13.75 mg/kg, ip qd for 28 days by autoradiography relative to control. Type of experiment: functional. As to conditions: route intraperitoneal. The essentials:
as §3

In experiment [12] the target is D(2) dopamine receptor (Rattus norvegicus) (UniProt P61169). Put plainly: In vivo displacement of [3H]Nemonapride from dopamine D2 receptor in Sprague-Dawley rat entorhinal cortex at 13.75 mg/kg, ip qd for 28 days by autoradiography relative to control. Also on record: dose 13.75 mg/kg. The format is functional, organism-based. Summed up:
as §1

Experiment [13] has as its target T1, Serotonin 1a (5-HT1a) receptor/Adrenergic receptor alpha-1 (Rattus norvegicus). Put plainly: In vivo displacement of [3H]8-OH-DPAT from 5HT1A receptor in Sprague-Dawley rat dorsolateral frontal cortex at 13.75 mg/kg, ip qd for 28 days by autoradiography relative to control. Type of experiment: functional, organism-based. The arrangement: dose 13.75 mg/kg. The essentials:
as §4

Experiment [14] relates to Caudate-putamen. Put plainly: In vivo displacement of [3H]Ketanserin from 5HT2A receptor in Sprague-Dawley rat lateral part of caudate putamen at 13.75 mg/kg, ip qd for 28 days by autoradiography relative to control. Type of experiment: functional. As to conditions: route intraperitoneal. The essentials: as §2
Experiment [15] is described as follows: In vivo displacement of [3H]Ketanserin from 5HT2A receptor in Sprague-Dawley rat medial-prefrontal cortex at 13.75 mg/kg, ip qd for 28 days by autoradiography relative to control. The format is functional. As to conditions: route intraperitoneal. Summed up: as §2
Experiment [16] relates to Caudate-putamen. Put plainly: In vivo displacement of [3H]8-OH-DPAT from 5HT1A receptor in Sprague-Dawley rat medial part of caudate putamen at 13.75 mg/kg, ip qd for 28 days by autoradiography relative to control. Type of experiment: functional. As to conditions: route intraperitoneal. Summed up: as §4
The test system of experiment [17] is Hippocampus. Put plainly: In vivo displacement of [3H]Ketanserin from 5HT2A receptor in Sprague-Dawley rat hippocampus CA3 region at 13.75 mg/kg, ip qd for 28 days by autoradiography relative to control. Type of experiment: functional. The note with it: route intraperitoneal. Summed up:
as §2

Experiment [18] concerns the target T1, Serotonin 1a (5-HT1a) receptor/Adrenergic receptor alpha-1 (Rattus norvegicus). Put plainly: In vivo displacement of [3H]8-OH-DPAT from 5HT1A receptor in Sprague-Dawley rat entorhinal cortex at 13.75 mg/kg, ip qd for 28 days by autoradiography relative to control. The format is functional, organism-based. The arrangement: dose 13.75 mg/kg. The essentials:
as §4

Experiment [19] can be described thus: In vivo displacement of [3H]Nemonapride from dopamine D4 receptor in Sprague-Dawley rat entorhinal cortex at 13.75 mg/kg, ip qd for 28 days by autoradiography relative to control. Type of experiment: functional. As to conditions: route intraperitoneal.
Experiment [20] is described as follows: In vivo displacement of [3H]SCH-23390 from dopamine D1 receptor in Sprague-Dawley rat medial-prefrontal cortex at 13.75 mg/kg, ip qd for 28 days by autoradiography relative to control. The format is functional. The note with it: route intraperitoneal. The essentials: as §3
For experiment [21], the system named is Caudate-putamen. Put plainly: In vivo displacement of [3H]Nemonapride from dopamine D2 receptor in Sprague-Dawley rat medial of caudate putamen at 13.75 mg/kg, ip qd for 28 days by autoradiography relative to control. Type of experiment: functional. The note with it: route intraperitoneal. Summed up:
as §1

Experiment [22] is described as follows: In vivo displacement of [3H]Nemonapride from dopamine D4 receptor in Sprague-Dawley rat medial-prefrontal cortex at 13.75 mg/kg, ip qd for 28 days by autoradiography relative to control. The format is functional. As to conditions: route intraperitoneal.
In experiment [23] the test system is Hippocampus. Put plainly: In vivo displacement of [3H]Nemonapride from dopamine D4 receptor in Sprague-Dawley rat hippocampus at 13.75 mg/kg, ip qd for 28 days by autoradiography relative to control. The note with it: route intraperitoneal. The format is functional.

D(2) dopamine receptor (Rattus norvegicus), sequence (P61169 whole entry): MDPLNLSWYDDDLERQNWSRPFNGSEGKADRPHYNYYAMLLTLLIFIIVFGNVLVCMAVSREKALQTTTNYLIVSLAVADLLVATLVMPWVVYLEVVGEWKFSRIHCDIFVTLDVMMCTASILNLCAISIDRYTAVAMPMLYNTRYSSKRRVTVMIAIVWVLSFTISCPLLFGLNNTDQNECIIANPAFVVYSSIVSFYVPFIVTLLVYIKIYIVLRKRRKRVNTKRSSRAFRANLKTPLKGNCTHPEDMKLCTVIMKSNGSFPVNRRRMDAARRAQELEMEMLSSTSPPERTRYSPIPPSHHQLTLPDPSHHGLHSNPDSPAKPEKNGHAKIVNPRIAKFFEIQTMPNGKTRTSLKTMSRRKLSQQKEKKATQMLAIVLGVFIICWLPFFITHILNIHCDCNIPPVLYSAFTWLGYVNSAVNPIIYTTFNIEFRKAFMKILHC

As to `Clc1ccc2c(c1)N=C(N1CCNCC1)c1cccnc1O2`, the inhibition in vivo at 13.75 mg/kg was 98% in experiment [1]; 134% in experiment [3]; 53% in [4]; 105% in [5]; 96% in experiment [7]; 128% in experiment [8]. Further, the inhibition in vivo at 13.75 mg/kg was 108% in experiment [9]; 131% in experiment [11]; 107% in [14]; 56% in experiment [15]; 87% in [16]; 92% in [17]. The inhibition in vivo at 13.75 mg/kg came to 103% in [19]; 97% in [20]; 110% in [21]; 110% in experiment [22]; 117% in experiment [23]. Also, the inhibition came out at 103% in [2]; 137% in experiment [6]; 88% in experiment [10]; 96% in experiment [12]; 141% in [13]; 103% in experiment [18].

The inhibition in vivo is the change of the read-out against control, counted positive when it falls. In general, inhibition refers to the relative decrease from the control value, in per cent.

The values are drawn from ChEMBL document CHEMBL2021876, “New pyridobenzoxazepine derivatives derived from 5-(4-methylpiperazin-1-yl)-8-chloro-pyrido[2,3-b][1,5]benzoxazepine (JL13): chemical synthesis and pharmacological evaluation” (J Med Chem, 2012).
